# Measurements as given in ChEMBL document CHEMBL1159115, “Piperidine-derived gamma-secretase modulators” (Bioorg Med Chem Lett, 2010).
# What was measured:
# [1] = Clearance in rat blood at 1 mg/kg, iv and 3 mg/kg, po; assay type: ADME, organism-based
# Method in brief: (§1)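 Rat PK: iv 1 mg/kg paired with oral 3 mg/kg or 2 mg/kg; values are the mean from three animals. Oral bioavailability was measured with the sodium salt in 1% methylcellulose vehicle.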
# [2] = Inhibition of gamma-secretase expressed in african green monkey CV1 cells coexpressing Gal4 DNA-binding/transactivation domain assessed as inhibition of notch processing by luciferase reporter assay; assay type: cell-based; settings: CV-1
# [3] = Oral bioavailability in rat at 3 mg/kg; assay type: ADME, organism-based; settings: in vivo; method in brief: as §1
# [4] = Oral bioavailability in dog at 1 mg/kg; assay type: ADME, organism-based, Canis lupus familiaris; settings: in vivo
# Method in brief: (§2)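 Dog PK: iv and oral doses each 1 mg/kg; data from a single animal. Oral bioavailability was measured with the sodium salt in 1% methylcellulose vehicle.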
# [5] = Clearance in mouse blood at 3 mg/kg, iv and 10 mg/kg, po; assay type: ADME, organism-based
# Method in brief: (§3)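 Mouse PK: single iv dose of 3 mg/kg and oral dose of 10 mg/kg; data are the mean from three animals.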
# [6] = Clearance in dog blood at 1 mg/kg, iv and 1 mg/kg, po; assay type: ADME, organism-based, Canis lupus familiaris; method in brief: as §2
# [7] = Drug level in mouse blood at 5 mg/kg, po after 2 hrs; assay type: ADME, organism-based; parameters: dose 5 mg/kg, route oral; settings: read-out: Drug uptake
# Method in brief: (§4)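 Mice dosed orally at 5 mg/kg in 1% (w/v) aqueous methylcellulose. Blood and brain sampled 2 h post-dose; brain:blood ratio derived from these levels; mean of three mice.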
# Gamma-secretase [8] = experiment: Inhibition of gamma-secretase in human SHSY5Y cells expressing human recombinant APP assessed as amyloid beta42 formation by ELISA; assay type: cell-based; settings: sh-sy5y; in the assay text read “amyloid beta40 formation” for “amyloid beta42 formation”
# Method in brief: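 SH-SY5Y cells overexpressing human APP Swedish variant were incubated with compound for 48 h. Secreted Aβ42 and Aβ40 were measured by immunoassay (MSD electrochemiluminescence or AlphaLISA).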
# [9] = Half life in dog at 1 mg/kg, iv and 1 mg/kg, po; assay type: ADME, organism-based, Canis lupus familiaris; settings: in vivo; method in brief: as §2
# [10] = Volume of distribution at steady state in rat at 1 mg/kg, iv and 3 mg/kg, po; assay type: ADME, organism-based; settings: in vivo, read-out: Vdss; method in brief: as §1
# [11] = Drug level in mouse brain at 5 mg/kg, po after 2 hrs; assay type: ADME, organism-based; parameters: dose 5 mg/kg, route oral; settings: read-out: Drug uptake; method in brief: as §4
# Gamma-secretase [12] = experiment: Inhibition of gamma-secretase in human SHSY5Y cells expressing human recombinant APP assessed as effect on Abeta40 level after 24 hrs by DELFIA; assay type: cell-based; settings: sh-sy5y
# [13] = target: T1, Gamma-secretase (Homo sapiens) (UniProt Q96BI3+Q9NZ42+Q8WW43+P49768+Q92542+P49810); experiment: (§5) Inhibition of gamma-secretase in human SHSY5Y cells expressing human recombinant APP assessed as decrease in Abeta42 level after 24 hrs by DELFIA; assay type: cell-based; settings: SH-SY5Y
# Gamma-secretase [14] = experiment: as §5; assay type: cell-based; settings: sh-sy5y
# SH-SY5Y = experiment: Cytotoxicity against human SH-SY5Y cells after 24 hrs by WST1 assay; assay type: cell-based
# [15] = Half life in rat at 1 mg/kg, iv and 3 mg/kg, po; assay type: ADME, organism-based; settings: in vivo; method in brief: as §1
# [16] = Half life in mouse at 3 mg/kg, iv and 10 mg/kg, po; assay type: ADME, organism-based; settings: in vivo; method in brief: as §3
# CV-1 = experiment: Inhibition of gamma-secretase expressed in african green monkey CV1 cells coexpressing Gal4 DNA-binding/transactivation domain assessed as inhibition of notch processing by luciferase reporter assay at 20 uM; assay type: cell-based
# [17] = Volume of distribution at steady state in dog at 1 mg/kg, iv and 1 mg/kg, po; assay type: ADME, organism-based, Canis lupus familiaris; settings: in vivo, read-out: Vdss; method in brief: as §2
# Gamma-secretase [18] = experiment: Inhibition of gamma-secretase in human SHSY5Y cells expressing human recombinant APP assessed as decrease in total Abeta level after 24 hrs by DELFIA; assay type: cell-based; settings: sh-sy5y
# [19] = Volume of distribution at steady state in mouse at 3 mg/kg, iv and 10 mg/kg, po; assay type: ADME, organism-based; settings: in vivo, read-out: Vdss; method in brief: as §3
# Gamma-secretase [20] = experiment: Inhibition of gamma-secretase in human SHSY5Y cells expressing human recombinant APP assessed as amyloid beta40 formation by ELISA; assay type: cell-based; settings: sh-sy5y; in the assay text read “amyloid beta42 formation” for “amyloid beta40 formation”
# Method in brief: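 SH-SY5Y cells overexpressing human APP Swedish variant exposed to compound for 48 h; Aβ40 (and Aβ42) in the cell medium quantified by ELISA, either Meso Scale Discovery or AlphaLISA format. Compounds also cross-screened for inhibition of Notch processing.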
# [21] = Oral bioavailability in mouse at 10 mg/kg; assay type: ADME, organism-based; settings: in vivo; method in brief: as §3
# [22] = target: T1, Gamma-secretase (Homo sapiens); experiment: (§6) Inhibition of gamma-secretase in human SHSY5Y cells expressing human recombinant APP assessed as increase in Abeta38 level after 24 hrs by DELFIA; assay type: cell-based; settings: SH-SY5Y
# Gamma-secretase [23] = experiment: as §6; assay type: cell-based; settings: sh-sy5y
compound,measurement,setting,value
CC(C)CC[C@H](c1ccc(C(F)(F)F)nc1)N1CC[C@@H](CC(=O)[O-])C[C@H]1c1ccc(C(F)(F)F)cc1.[Na+],clearance,[1],4 mL/min/kg
same,IC50,[2],> 20 µM
same,bioavailability,[3],> 100%
same,bioavailability,[4],72%
same,clearance,[5],4 mL/min/kg
same,clearance,[6],3 mL/min/kg
same,concentration at 2 h,[7],5.6 µM
same,pIC50,Gamma-secretase [8],5.2
same,half-life,[9],5.2 h
same,Vd,[10],2.3 L/kg
same,concentration at 2 h,[11],4.2 µM
same,pIC50,Gamma-secretase [12],4.4
same,Activity,[13],Dose-dependent effect
same,pIC50,Gamma-secretase [14],6
same,IC50,SH-SY5Y,100 µM
same,half-life,[15],6.6 h
same,half-life,[16],4.3 h
same,inhibition,CV-1,24%
same,Vd,[17],1.1 L/kg
same,pIC50,Gamma-secretase [18],4
same,Vd,[19],1.4 L/kg
same,pIC50,Gamma-secretase [20],6.5
same,bioavailability,[21],> 100%
same,Activity,[22],Dose-dependent effect
same,pEC50,Gamma-secretase [23],6.3
